Assay results taken from ChEMBL document CHEMBL2150968, “Development of a bifunctional chelating agent containing isothiocyanate residue for one step F-18 labeling of peptides and application for RGD labeling” (Bioorg Med Chem, 2012).

What was measured:
Lung [1] = assay: Drug uptake in lung of BALB/c nude mouse xenografted with human U87MG cells over expressing […] integrin at 0.148 MBq/0.1 mL after 60 mins by gamma counting in presence of 3 mg/kg c(RGDyk); assay type: ADME, organism-based, U-87MG ATCC; design: dose 3 mg/kg; settings: in vivo, 1 h
Procedure, shortened: (§1)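 Male BALB/c nude mice received 2 × 10^5 U87MG human glioma cells s.c. in the right shoulder, 11 days before tracer. Tracer was given by tail vein; blocking groups were co-injected with cold c(RGDyK) 3 mg/kg. Mice were killed at 60 min; organs and blood were weighed and gamma counted, and %ID/g was calculated. n = 8; Student's t-test.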

Bone [2] = assay: Drug uptake in bone of BALB/c nude mouse xenografted with human U87MG cells over expressing […] integrin at 0.148 MBq/0.1 mL, iv after 60 mins by gamma counting; assay type: ADME, organism-based, Bone element, U-87MG ATCC; settings: in vivo, 1 h; procedure, shortened: as §1
[3] = Drug uptake in human U87MG cells over expressing […] integrin xenografted in BALB/c nude mouse tumor at 11.1 MBq/0.1 mL, iv after 2 hrs by PET/CT imaging; assay type: ADME, organism-based, Neoplasm, U-87MG ATCC; settings: in vivo
Procedure, shortened: (§2)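 Glioma-xenografted BALB/c nude mice were injected by tail vein; inhibition groups were co-injected with cold c(RGDyK) 3 mg/kg. Under 2% isoflurane, dynamic small-animal PET/CT was acquired at 1 and 2 h, with decay-corrected images. SUV = tissue activity concentration (MBq/mL) / (injected dose (MBq) / body weight (g)). Normal tissue reference was the left shoulder.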

Spleen [4] = assay: Drug uptake in spleen of BALB/c nude mouse xenografted with human U87MG cells over expressing […] integrin at 0.148 MBq/0.1 mL, iv after 60 mins by gamma counting; assay type: ADME, organism-based, U-87MG ATCC; settings: in vivo, 1 h; procedure, shortened: as §1
Stomach [5] = assay: Drug uptake in stomach of BALB/c nude mouse xenografted with human U87MG cells over expressing […] integrin at 0.148 MBq/0.1 mL, iv after 60 mins by gamma counting; assay type: ADME, organism-based, U-87MG ATCC; settings: in vivo, 1 h; procedure, shortened: as §1
Pancreas [6] = assay: Drug uptake in pancreas of BALB/c nude mouse xenografted with human U87MG cells over expressing […] integrin at 0.148 MBq/0.1 mL after 60 mins by gamma counting in presence of 3 mg/kg c(RGDyk); assay type: ADME, organism-based, U-87MG ATCC; design: dose 3 mg/kg; settings: in vivo, 1 h; procedure, shortened: as §1
Kidney [7] = assay: Drug uptake in kidney of BALB/c nude mouse xenografted with human U87MG cells over expressing […] integrin at 0.148 MBq/0.1 mL after 60 mins by gamma counting in presence of 3 mg/kg c(RGDyk); assay type: ADME, organism-based, U-87MG ATCC; design: dose 3 mg/kg; settings: in vivo, 1 h; procedure, shortened: as §1
Bone [8] = assay: Drug uptake in bone of BALB/c nude mouse xenografted with human U87MG cells over expressing […] integrin at 0.148 MBq/0.1 mL after 60 mins by gamma counting in presence of 3 mg/kg c(RGDyk); assay type: ADME, organism-based, Bone element, U-87MG ATCC; design: dose 3 mg/kg; settings: in vivo, 1 h; procedure, shortened: as §1
Kidney [9] = assay: Drug uptake in kidney of BALB/c nude mouse xenografted with human U87MG cells over expressing […] integrin at 0.148 MBq/0.1 mL, iv after 60 mins by gamma counting; assay type: ADME, organism-based, U-87MG ATCC; settings: in vivo, 1 h; procedure, shortened: as §1
Muscle tissue [10] = assay: Drug uptake in muscle of BALB/c nude mouse xenografted with human U87MG cells over expressing […] integrin at 0.148 MBq/0.1 mL after 60 mins by gamma counting in presence of 3 mg/kg c(RGDyk); assay type: ADME, organism-based, U-87MG ATCC; design: dose 3 mg/kg; settings: in vivo, 1 h; procedure, shortened: as §1
Liver [11] = assay: Drug uptake in liver of BALB/c nude mouse xenografted with human U87MG cells over expressing […] integrin at 0.148 MBq/0.1 mL after 60 mins by gamma counting in presence of 3 mg/kg c(RGDyk); assay type: ADME, organism-based, U-87MG ATCC; design: dose 3 mg/kg; settings: in vivo, 1 h; procedure, shortened: as §1
Blood [12] = assay: Drug uptake in blood of BALB/c nude mouse xenografted with human U87MG cells over expressing […] integrin at 0.148 MBq/0.1 mL, iv after 60 mins by gamma counting; assay type: ADME, organism-based, U-87MG ATCC; settings: in vivo, 1 h; procedure, shortened: as §1
Intestine [13] = assay: Drug uptake in intestine of BALB/c nude mouse xenografted with human U87MG cells over expressing […] integrin at 0.148 MBq/0.1 mL, iv after 60 mins by gamma counting; assay type: ADME, organism-based, U-87MG ATCC; settings: in vivo, 1 h; procedure, shortened: as §1
Pancreas [14] = assay: Drug uptake in pancreas of BALB/c nude mouse xenografted with human U87MG cells over expressing […] integrin at 0.148 MBq/0.1 mL, iv after 60 mins by gamma counting; assay type: ADME, organism-based, U-87MG ATCC; settings: in vivo, 1 h; procedure, shortened: as §1
[15] = Drug uptake in human U87MG cells overexpressing […] integrin xenografted in BALB/c nude mouse tumor at 11.1 MBq/0.1 mL after 1 hr by PET/CT imaging in presence of 3 mg/kg c(RGDyk); assay type: ADME, organism-based, Neoplasm, U-87MG ATCC; design: dose 3 mg/kg; settings: in vivo; procedure, shortened: as §2
[16] = Drug uptake in human U87MG cells over expressing […] integrin xenografted in BALB/c nude mouse tumor at 11.1 MBq/0.1 mL, iv after 1 hr by PET/CT imaging; assay type: ADME, organism-based, Neoplasm, U-87MG ATCC; settings: in vivo; procedure, shortened: as §2
[17] = Drug uptake in human U87MG cells over expressing […] integrin xenografted BALB/c nude mouse tumor at 0.148 MBq/0.1 mL, iv after 60 mins by gamma counting; assay type: ADME, organism-based, Neoplasm, U-87MG ATCC; settings: in vivo, 1 h; procedure, shortened: as §1
[18] = Drug uptake in human U87MG cells overexpressing alphavbeta3 integrin xenografted in BALB/c nude mouse tumor at 11.1 MBq/0.1 mL after 2 hrs by PET/CT imaging in presence of 3 mg/kg c(RGDyk); settings: in vivo
Lung [19] = assay: Drug uptake in lung of BALB/c nude mouse xenografted with human U87MG cells over expressing […] integrin at 0.148 MBq/0.1 mL, iv after 60 mins by gamma counting; assay type: ADME, organism-based, U-87MG ATCC; settings: in vivo, 1 h; procedure, shortened: as §1
Blood [20] = assay: Drug uptake in blood of BALB/c nude mouse xenografted with human U87MG cells overexpressing […] integrin at 0.148 MBq/0.1 mL after 60 mins by gamma counting in presence of 3 mg/kg c(RGDyk); assay type: ADME, organism-based, U-87MG ATCC; design: dose 3 mg/kg; settings: in vivo, 1 h; procedure, shortened: as §1
Urinary bladder = assay: Drug uptake in bladder of BALB/c nude mouse xenografted with human U87MG cells over expressing […] integrin at 11.1 MBq/0.1 mL, iv after 1 to 2 hrs by PET/CT imaging; assay type: ADME, organism-based, U-87MG ATCC; settings: in vivo; procedure, shortened: as §2
[21] = Chemical stability of the compound after 4 hrs by ITLC-SG analysis; assay type: physicochemical
Procedure, shortened: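 After Al18F labeling (pH 4 sodium acetate buffer, 110 °C, 10 min), stability of the labeled conjugate was followed in the labeling medium at room temperature for 240 min. Decomposition was checked by ITLC-SG; unbound [18F]AlF stays at the origin, the labeled peptide runs to the solvent front.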

[22] = Drug uptake in human U87MG cells over expressing […] integrin xenografted in BALB/c nude mouse tumor at 0.148 MBq/0.1 mL after 1 hr by gamma counting in presence of 3 mg/kg c(RGDyk); assay type: ADME, organism-based, Neoplasm, U-87MG ATCC; design: dose 3 mg/kg; settings: in vivo; procedure, shortened: as §1
Intestine [23] = assay: Drug uptake in intestine of BALB/c nude mouse xenografted with human U87MG cells over expressing […] integrin at 0.148 MBq/0.1 mL after 60 mins by gamma counting in presence of 3 mg/kg c(RGDyk); assay type: ADME, organism-based, U-87MG ATCC; design: dose 3 mg/kg; settings: in vivo, 1 h; procedure, shortened: as §1
Heart [24] = assay: Drug uptake in heart of BALB/c nude mouse xenografted with human U87MG cells over expressing […] integrin at 0.148 MBq/0.1 mL after 60 mins by gamma counting in presence of 3 mg/kg c(RGDyk); assay type: ADME, organism-based, U-87MG ATCC; design: dose 3 mg/kg; settings: in vivo, 1 h; procedure, shortened: as §1
Liver [25] = assay: Drug uptake in liver of BALB/c nude mouse xenografted with human U87MG cells over expressing […] integrin at 0.148 MBq/0.1 mL, iv after 60 mins by gamma counting; assay type: ADME, organism-based, U-87MG ATCC; settings: in vivo, 1 h; procedure, shortened: as §1
Stomach [26] = assay: Drug uptake in stomach of BALB/c nude mouse xenografted with human U87MG cells over expressing […] integrin at 0.148 MBq/0.1 mL after 60 mins by gamma counting in presence of 3 mg/kg c(RGDyk); assay type: ADME, organism-based, U-87MG ATCC; design: dose 3 mg/kg; settings: in vivo, 1 h; procedure, shortened: as §1
[27] = Stability of the compound in human serum for 4 hrs by ITLC-SG analysis; assay type: ADME, cell-free
Procedure, shortened: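 Labeled conjugate was incubated in human serum at 37 °C for 240 min. Decomposition was checked by ITLC-SG; unbound [18F]AlF stays at the origin, the labeled peptide runs to the solvent front.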

Spleen [28] = assay: Drug uptake in spleen of BALB/c nude mouse xenografted with human U87MG cells over expressing […] integrin at 0.148 MBq/0.1 mL after 60 mins by gamma counting in presence of 3 mg/kg c(RGDyk); assay type: ADME, organism-based, U-87MG ATCC; design: dose 3 mg/kg; settings: in vivo, 1 h; procedure, shortened: as §1
Muscle tissue [29] = assay: Drug uptake in muscle of BALB/c nude mouse xenografted with human U87MG cells over expressing […] integrin at 0.148 MBq/0.1 mL, iv after 60 mins by gamma counting; assay type: ADME, organism-based, U-87MG ATCC; settings: in vivo, 1 h; procedure, shortened: as §1
Heart [30] = assay: Drug uptake in heart of BALB/c nude mouse xenografted with human U87MG cells over expressing […] integrin at 0.148 MBq/0.1 mL, iv after 60 mins by gamma counting; assay type: ADME, organism-based, U-87MG ATCC; settings: in vivo, 1 h; procedure, shortened: as §1

Drug uptake (Lung [1]): Not Active
Drug uptake (Bone [2]): Active
SUV [3]: 3.77
Drug uptake (Spleen [4]): Active
Drug uptake (Stomach [5]): Active
Drug uptake (Pancreas [6]): Not Active
Drug uptake (Kidney [7]): Not Active
Drug uptake (Bone [8]): Not Active
Drug uptake (Kidney [9]): Active
Drug uptake (Muscle tissue [10]): Not Active
Drug uptake (Liver [11]): Not Active
Drug uptake (Blood [12]): Active
Drug uptake (Intestine [13]): Active
Drug uptake (Pancreas [14]): Active
SUV [15]: 0.72
SUV [16]: 7.42
Drug uptake [17]: 4.41 % ID/g
SUV [18]: 0.42
Drug uptake (Lung [19]): Active
Drug uptake (Blood [20]): Not Active
Drug uptake (Urinary bladder): Active
remaining at 4 h [21]: > 95%
Drug uptake [22]: 1.33 % ID/g
Drug uptake (Intestine [23]): Not Active
Drug uptake (Heart [24]): Not Active
Drug uptake (Liver [25]): Active
Drug uptake (Stomach [26]): Not Active
remaining at 4 h [27]: > 95%
Drug uptake (Spleen [28]): Not Active
Drug uptake (Muscle tissue [29]): Active
Drug uptake (Heart [30]): Active
SMILES: N=C(N)NCCC[C@@H]1NC(=O)[C@H](CCCCNC(=S)Nc2ccc(CN3CCN4CCN(CC3)CC(=O)[O][Al]([18F])[O]C(=O)C4)cc2)NC(=O)[C@@H](Cc2ccc(O)cc2)NC(=O)[C@H](CC(=O)O)NC(=O)CNC1=O
